# Fewer inactive variants are shown than the library holds.
# B1: tRNA (parent)
# chain: GUUCCGUUGGCGUAAUGGUAACGCGUCUCCCUCCUAAGGAGAAGACUGCGGGUUCGAGUCCCGUACGGAACG
# Variants of: B1
# Experiment: yeast fitness relative to wild type (ratio to wild type); higher = fitter; tRNA-Arg(CCU), competitive growth, 37 C, YPD
# In short: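 Changes in genotype frequencies gave Darwinian fitness relative to wild type. Frequencies were read by 100-nucleotide paired-end sequencing of gene amplicons before and after pooled Saccharomyces cerevisiae strains, carrying tRNA-Arg(CCU) gene variants at the native locus, were competed in YPD at 37°C for 24 hours in six replicates. A genotype was kept only with ≥ 100 starting reads, and estimates < 0.5 were set to 0.5.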
row,Variant,yeast fitness
1,U7A G9C C24A A43U G52A,≤ 0.5
2,G6C U13A C24U C31A U54C,≤ 0.5
3,G6C U19C G38C G44C C46A,≤ 0.5
4,U7A U8A G10C C27G C34G A43G C55U,≤ 0.5
5,U7A G17C G51A,≤ 0.5
6,U7A C46U U59C C62G A65U,≤ 0.5
7,U7A G58A,0.635
8,U7A C29G A36C,0.566
9,U7A A21C C33A A45U A69U,≤ 0.5
10,U7A C49U,0.738
11,U7A A37U G50A U53C C62A A69U,≤ 0.5
12,U7A G23A G68U,≤ 0.5
13,G6C U8C A21C,≤ 0.5
14,U7A C33U G51C,0.559
15,U7A G51A G52A A70G,≤ 0.5
16,U7A A40C,0.724
17,U7A A40U,0.714
18,U7A G9C U13C G58C A65C A69G,≤ 0.5
19,U7A G63A,0.668
20,U7A U16C A21U U26A C46U,0.681
21,U7A G12A,0.783
22,U7A U8A G41A A70U,≤ 0.5
23,U7A G9C A40C,0.623
24,U7A A15U G63A G67A,≤ 0.5

row,Variant,yeast fitness
1,G6C U8C G23C C30A A42C G48C G52C,≤ 0.5
2,G6C U32A G41A C46U,≤ 0.5
3,U7A G10A C55U C61G A65G G68A,≤ 0.5
4,G6C U13A,0.718
5,U7A A20U,0.776
6,U7A A15G G18A,0.669
7,U7A A21G C30G A36G C46G A57U,0.545
8,U7A G50A C62U A69C,0.614
9,U7A G10C C30G A36U,≤ 0.5
10,G6C U19C C29U G38C U47C,≤ 0.5
11,U7A G23C C46G G51C U53A,≤ 0.5
12,U7A C31U A40U,≤ 0.5
13,G6C U35C U59C,≤ 0.5
14,U7A G10C C27G U32A G56A A57U,≤ 0.5
15,U7A C22G C30U U32C A37G A70G,≤ 0.5
16,U7A G12C A57C,≤ 0.5
17,U7A G39A A45G U47G,0.623
18,G6U G63C,0.615
19,G6C G41A C62U,≤ 0.5
20,U7A A36U,0.607
21,G6C U35A A43U C62U G68C,≤ 0.5
22,G6C G52A C55G,≤ 0.5
23,U7A C33U A42C U64C A70G,≤ 0.5
24,U7A A20G A40U,≤ 0.5

row,Variant,yeast fitness
1,G6C U16C C46G C62U C66U,≤ 0.5
2,G6C G39C A45U C61U,≤ 0.5
3,U7A C34G,0.543
4,U7A A14C C30A A36G C62U G63A A70U,≤ 0.5
5,U7A C22A C31G U32G A42G G52A C62A,≤ 0.5
6,U7A A14G C31U G39C A40C A45U U47C G68C,≤ 0.5
7,G6C G58C,1.01
8,U7A A15U C30G A42C U59A C60U,≤ 0.5
9,G6C U8C C29G C61U,≤ 0.5
10,U7A A14G A65C,0.662
11,G6U C62U,0.831
12,U7A C22G C30U A37G A70G,0.563
13,G6C G56A,1.03
14,U7A A20G G23A U26G A65G C66G,≤ 0.5
15,U7A C60G A70C,≤ 0.5
16,G6C G38C C60A,≤ 0.5
17,U7A A14G U28G C30U,≤ 0.5
18,U7A G50A C60G U64G,≤ 0.5
19,G6C U8C G41C G51C,≤ 0.5
20,U7A C29G A36C C62A,≤ 0.5
21,U7A A21G U28A C29U G58A,0.598
22,U7A A14C A20G C66G,≤ 0.5
23,U7A A15U,0.587
24,U7A C34A G56C G68C,≤ 0.5

row,Variant,yeast fitness
1,G6C U28C C30A G39A,≤ 0.5
2,U7A G10C C31G G67U,≤ 0.5
3,G6C U16A G23C C60U,0.625
4,U7A C34U C66G,≤ 0.5
5,G6C U8C G58C A69U,0.528
6,U7A G9C G17C C61U C62G A65C,≤ 0.5
7,G6C U7A G39C C55U A70G,≤ 0.5
8,U7A C61U,0.66
9,U7A G52A A69C,≤ 0.5
10,G6C U7G G17C C49U G58C C61A A65U,≤ 0.5
11,U7A G10A C33A A36C A69U,≤ 0.5
12,U7A C66U,0.762
13,U7A C11U G17C C30G A37C G48C G51A,≤ 0.5
14,U7A G10C C22U C27G,0.577
15,G6C U35A A40U G41C C49A,≤ 0.5
16,U7A C34G U59G G68U,≤ 0.5
17,U7A A37C G51A G67A,≤ 0.5
18,U7A U8G C30G C66U,≤ 0.5
19,U7A A15U G67A,≤ 0.5
20,G6C U7C,0.757
21,U7A G10C G41A,≤ 0.5
22,U7A C29U C62U,≤ 0.5
23,G6C G50A A69U,0.682
24,U7A A15G G23A G25A A69C,≤ 0.5

row,Variant,yeast fitness
1,U7A C11G C29U,0.555
2,G6U A40G C49A C61G,≤ 0.5
3,U7A A21C A36G G68C,≤ 0.5
4,G6C G52C A57U,≤ 0.5
5,U7A A20C U26A,≤ 0.5
6,G6C U7C G9C C66U,0.546
7,G6C U16C G41C G51A C55U,≤ 0.5
8,U7A G9A G17A C24A,≤ 0.5
9,G6U A40G C61A U64C,≤ 0.5
10,U7A C11U C49A,0.614
11,G6U U32A G56C,≤ 0.5
12,U7A A21C C33A A45U,0.616
13,G6C U7C A21U G44A,≤ 0.5
14,G6C U59A C60U,≤ 0.5
15,U7A A15G G23A G63C,0.557
16,U7A C46A C66A,≤ 0.5
17,U7A C11U A36U G58C,≤ 0.5
18,U7A G25A C31U,0.568
19,G6C U7C C34G C55U,≤ 0.5
20,U7A C60A,0.577
21,U7A C22A A57C,≤ 0.5
22,U7A G10C C30G C46U,≤ 0.5
23,U7A C11G A40U A42C,≤ 0.5
24,U7A C11A C30U U32A,≤ 0.5

row,Variant,yeast fitness
1,U7A U8A C11G G56A A69U,0.548
2,G6C G51A,0.791
3,U7A G10C C22U C27G C66U,≤ 0.5
4,U7A A21C C29U A37G C55U A70U,0.55
5,U7A C22G C30U A37G C55A,≤ 0.5
6,G6C U7A A21C A37C U47C A69C,≤ 0.5
7,U7A C27U,0.666
8,U7A C27A,0.665
9,U7A C29G C34G A36G U54C A57G,≤ 0.5
10,U7A C30A,0.669
11,U7A A37U C49U C55U A57C C61U,0.934
12,U7A U8A G25A A40C C60U,≤ 0.5
13,U7A A45C U47C C55U A65C A69C,≤ 0.5
14,U7A G17A A45C U47A G50A,≤ 0.5
15,G6C G51C G68C,0.562
16,G6C U8C C49A,≤ 0.5
17,G6C U53C,0.865
18,G6C U13C C31G C33A,≤ 0.5
19,U7A U8C G17A C27G C29U A43C G52A,≤ 0.5
20,G6C G68C,0.874
21,U7A G12C C27G C31A C46A,≤ 0.5
22,U7A G23A C55A C61A,≤ 0.5
23,U7A G10C C27G U32A,≤ 0.5
24,G6C U7C C31G,≤ 0.5

row,Variant,yeast fitness
1,G6C U19G A43U G58C C66A,≤ 0.5
2,U7A C27U A69C,0.649
3,U7A C11A A21C C29U C49U,0.544
4,U7A C46G C66G,0.547
5,U7A A20U C55A C66U,0.894
6,U7A C29G,≤ 0.5
7,G6C U35A G44C,0.569
8,U7A U16C,0.751
9,U7A C22U,0.798
10,G6C U7G A43U A65C,0.825
11,G6C U26C C31A G38C,≤ 0.5
12,U7A A14G G18C U54C,≤ 0.5
13,U7A C24G C31U C55A,≤ 0.5
14,U7A A69U,0.759
15,U7A G23A C24U U35A C60A,0.632
16,U7A G9C C24A A43U G52A C60G A69U A70C,≤ 0.5
17,U7A C34G C62U G68C,0.559
18,G6C U8G G10C A37G C62U U64A,0.504
19,G6C U7G G17C C60G,0.574
20,U7A C22U C66G G68C,≤ 0.5
21,U7A C29G A70C,≤ 0.5
22,U7A C55A,0.571
23,U7A C55U,0.555

# — the RNAGym collection of RNA variant scans (doi:10.1126/science.aae0568)
